How the values were obtained:
[1] = system: Rattus norvegicus; assay: Antiinflammatory activity in Wistar rat assessed as inhibition of carrageenan-induced paw edema at 50 mg/kg, po pretreated for 30 mins followed by carrageenan challenge measured after 3 hrs relative to control; format: functional
Summary of the method: (§1)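 Male Wistar rats (120-150 g), six per group, dosed orally with compound suspended in 1% gum arabic; 30 min later 0.1 mL 1% carrageenan injected sc into hind paw plantar surface. Edema measured at 3 h; percent inhibition calculated against carrageenan-only animals.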

[2] = system: Mus musculus; assay: Analgesic activity in sc dosed ddY mouse assessed as inhibition of acetic acid-induced abdominal stretching pretreated for 30 mins followed by acetic acid challenge measured for 5 to 20 mins; format: functional; conditions: Abdomen
Summary of the method: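 Compound suspended in 1% gum arabic, given sc to mice; 30 min later 0.6% acetic acid ip at 0.1 mL/10 g body weight. Mouse counted protected if no stretching from 5 to 20 min after acid; ED50 by Litchfield–Wilcoxon method.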

[3] = system: Rattus norvegicus; assay: Antiinflammatory activity in Wistar rat assessed as inhibition of carrageenan-induced paw edema at 100 mg/kg, po pretreated for 30 mins followed by carrageenan challenge measured after 3 hrs relative to control; format: functional; summary of the method: as §1
[4] = Acute toxicity in ip dosed ddY mouse measured after 72 hrs; format: organism-based; conditions: in vivo
[5] = system: Rattus norvegicus; assay: Antiinflammatory activity in Wistar rat assessed as inhibition of carrageenan-induced paw edema at 25 mg/kg, po pretreated for 30 mins followed by carrageenan challenge measured after 3 hrs relative to control; format: functional; summary of the method: as §1

Compound	inhibition in vivo at 50 mg/kg [1] [%]	ED50 [2] [mg/kg]	inhibition in vivo at 100 mg/kg [3] [%]	LD50 at 72 h [4] [mg/kg]	inhibition in vivo at 25 mg/kg [5] [%]
C=CCOc1c(N2CCOCC2)cnn(C)c1=O	5.2	90	17.4	–	–
Cn1ncc(Cl)c(Cl)c1=O	-8.9	> 100	23.2	–	–
Cn1ncc(N2CCOCC2)c(Cl)c1=O	32.2	35	38.9	75	15.2
Cn1ncc(N2CCOCC2)c(O)c1=O	8.2	> 100	16.6	–	–
Cn1ncc(O)c(Cl)c1=O	–	> 100	-5.8	–	–
CCOc1c(NC)cnn(C)c1=O	4.5	55	31.1	400	-1.1
CCCNc1cnn(C)c(=O)c1OCC	8	72	38	–	2
CCOc1c(N(C)C)cnn(C)c1=O	30.7	86	49.5	305	27.5
CCOc1c(N(CC)CC)cnn(C)c1=O	1.7	70	32.5	–	–
C=CCN(CC=C)c1cnn(C)c(=O)c1OCC	-5.2	82	12.9	–	–
CCOc1c(N2CCSCC2)cnn(C)c1=O	6.2	> 100	11.8	–	–
CCOc1c(N2CCCCC2)cnn(C)c1=O	-5.4	86	14.1	–	–
CCOc1c(N2CCCC2)cnn(C)c1=O	-2.3	> 100	23	–	–
CCOc1c(N2CCN(C)CC2)cnn(C)c1=O	10.2	82	12.3	–	–
CCOc1c(Nc2ccccc2)cnn(C)c1=O	–	36	4.9	–	–
COc1c(N2CCOCC2)cnn(C)c1=O	23.2	72	43.4	600	11
CCCOc1c(N2CCOCC2)cnn(C)c1=O	32.4	23	34.9	500	4.5
CC(C)Oc1c(N2CCOCC2)cnn(C)c1=O	–	86	7.2	–	–

Compound	inhibition in vivo at 50 mg/kg [1] [%]	ED50 [2] [mg/kg]	inhibition in vivo at 100 mg/kg [3] [%]	LD50 at 72 h [4] [mg/kg]	inhibition in vivo at 25 mg/kg [5] [%]
CCCCOc1c(N2CCOCC2)cnn(C)c1=O	-2.8	41	28.8	440	–
CCCCCOc1c(N2CCOCC2)cnn(C)c1=O	2.4	29	20.7	420	–
CCOc1c(N2CCOCC2)cnn(CC)c1=O	25.4	95	58.4	380	8.3
CCCn1ncc(N2CCOCC2)c(OCC)c1=O	3.5	> 100	32.4	–	–
CCOc1c(N2CCOCC2)cnn(C(C)C)c1=O	2.1	> 100	22.2	–	–
CCCCn1ncc(N2CCOCC2)c(OCC)c1=O	–	> 100	18.3	–	–
C/C=C/n1ncc(N2CCOCC2)c(OCC)c1=O	–	> 100	3.1	–	–
C=CCn1ncc(N2CCOCC2)c(OCC)c1=O	1.2	18	23.5	550	–
CCOc1c(N2CCOCC2)cn[nH]c1=O	–	> 100	9.2	–	–
CCOc1ccnn(C)c1=O	–	> 100	-12.2	–	–
Cn1ncccc1=O	–	65	4.5	–	–
O=c1cccn[nH]1	–	> 100	6.3	–	–
Cn1ncc(N2CCOCC2)cc1=O	–	> 100	-5.6	–	–
Cc1c(N(C)C)c(=O)n(-c2ccccc2)n1C [AMINOPYRINE]	25	46	48.2	420	11
CCOc1c(N2CCOCC2)cnn(C)c1=O [EMORFAZONE]	38.8	41	55	700	20.2
CCCCC1C(=O)N(c2ccccc2)N(c2ccccc2)C1=O [PHENYLBUTAZONE]	35	> 100	40.6	420	18
c1ccnnc1 [PYRIDAZINE]	–	> 100	-2.4	–	–
